PKA inh – inhibitors of human protein kinase A. 0.1% of 65,000 active. P17612. PKA Kemptide phosphorylation, Kinase-Glo ATP luminescence. inhibition, % at 6 µM. AID 524;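 active = inhibition above the screen-wide mean inhibition plus 3 SD, cut at about 21% in these data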
ROCK2 inh – blocks human Rho kinase 2 activity | 0.35% of 60,000 active | AID 604 | purified ROCK2, Kinase-Glo ATP depletion luminescence | O75116 | inhibition, % at 6 µM;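 active = inhibition above the screen-wide mean inhibition plus 3 SD, cut at about 18% in these data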;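 note: plate controls were DMSO wells for no effect and Y-27632 control wells after no-enzyme background subtraction for full effect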
SF-1 act – SF-1 (human) activation | CHO-K1 Gal4-SF-1 LBD luciferase reporter; % increase over DMSO SF-1-specific signal | 1.9% of 65,000 active | Q13285 | activation, % at 10 µM;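 active = activation above the mean activation of all tested compounds plus 3 SD, cut at about 50% in these data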
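System: CHO-K1 cells with Gal4–hSF-1 LBD chimera plus Gal4-driven luciferase; quantity: 4,000 CHO-K1 cells per well; compound: one dose, 10 µM compound, 1% DMSO; times: 20 h compound treatment, 37 °C; measured by: SteadyLite luciferase luminescence; read-out: percent activation versus DMSO; benchmarks: DMSO and mock-transfected background; replicates: one test per compound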
RORA act – activators of human nuclear receptor RORA. CHO-K1 Gal4-RORA LBD luciferase reporter, luminescence; percent increase over mock-subtracted basal signal. activation, % at 10 µM. 1.5% of 65,000 active. AID 560;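 active = activation above the mean of all tested compounds plus 3 SD, cut at about 49% in these data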;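 note: 0% = DMSO-treated RORA cells and 100% = added signal equal to DMSO minus mock-transfected cells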
MT1-MMP txn act – activates MT1-MMP transcription | activation factor at 10 µM | AID 750 | HT1080 MT1-MMP promoter luciferase reporter, luminescence, overnight; hits give high values | 0.16% of 86,000 active;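 active = activation factor of at least 2 for MT1-MMP transcription at 10 µM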
JNK3 blocker – blocks human JNK3 kinase activity | P53779 | purified JNK3 kinase activity, HTS | inhibition, % at 8 µM | 0.61% of 60,000 active | AID 746; in the data active = inhibition above about 17%;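 note: 0% = DMSO and 100% = reference inhibitor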
Target sequence (P53779 whole entry, looked up): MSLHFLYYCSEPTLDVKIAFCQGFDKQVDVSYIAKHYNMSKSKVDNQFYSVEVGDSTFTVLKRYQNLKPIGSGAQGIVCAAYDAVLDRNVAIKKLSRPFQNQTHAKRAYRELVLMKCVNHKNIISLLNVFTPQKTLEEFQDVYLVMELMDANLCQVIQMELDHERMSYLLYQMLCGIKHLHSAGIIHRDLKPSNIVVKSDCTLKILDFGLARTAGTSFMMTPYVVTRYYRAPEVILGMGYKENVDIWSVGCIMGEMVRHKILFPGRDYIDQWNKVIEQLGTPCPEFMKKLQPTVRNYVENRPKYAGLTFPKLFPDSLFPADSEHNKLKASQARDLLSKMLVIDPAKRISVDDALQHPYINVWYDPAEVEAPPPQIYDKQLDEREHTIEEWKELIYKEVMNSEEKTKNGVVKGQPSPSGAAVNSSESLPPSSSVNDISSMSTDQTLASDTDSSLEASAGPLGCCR
Active calls of the source: *; · = no result given. Compounds with a hit are over-represented: about 2.5% of the library has one in this group of screens.

SMILES | PKA inh | ROCK2 inh | SF-1 act | RORA act | MT1-MMP txn act | JNK3 blocker
Clc1cc(Cl)c2nc(N3CCCC3)sc2c1 | 10 | 5 | 60* | 41 | 1.5 | 2
O=C(c1cccnc1)N1CCN(C(=O)c2ccccc2F)CC1 | -4 | 0 | 11 | 7 | 1 | 2
CCn1c(SCC(=O)Nc2ccc(NC(C)=O)cc2)nnc1C1CC1 | -6 | 1 | 0 | 4 | 1.1 | -13
Cn1ncc(C#N)c1NC(=O)c1nn2cccnc2c1Cl | 8 | 7 | -3 | -2 | 1 | 5
CCOc1ccc2nc(N3CCC(C(=O)N4CCN(C(=O)c5ccco5)CC4)CC3)sc2c1 | 7 | 6 | 18 | 16 | 1.2 | -5
Cn1c(C(=O)NCc2ccccc2)cc2oc3ccccc3c21 | · | · | · | · | 1.1 | ·
CC(C)Cn1c(=O)c2c(nc3n2CCCN3CCc2ccccc2)n(C)c1=O | -5 | -4 | 9 | -7 | 1 | -1
CNC(=O)NC(=O)CSc1nc2ccccc2n1CCOC | · | · | · | · | 1.1 | ·
CCOC(=O)C1=C(SCC(=O)Nc2ccccc2)NC(=O)C(C#N)C12CCCCC2 (stereo not given) | 8 | 4 | 9 | 16 | 1.1 | -5
CC(=O)Nc1ccc2ccccc2c1 | · | · | · | · | 1.2 | ·
O=C(COc1ccc(Cl)cc1Cl)NC1CCSC1=O (stereo not given) | 12 | 6 | 58* | 23 | 1.8 | 1
O=C(c1ccc2c(c1)OCO2)N1CCc2ccccc2C1 | 4 | 10 | 44 | 66* | 1.8 | 3
Cc1cc2ccccc2c(=O)n1CC(=O)Nc1ccc2c(c1)OCO2 | 22* | 13 | -7 | -3 | 1.2 | 4
c1cn(CCCNc2ncnc3nc[nH]c23)cn1 | 18 | 40* | 1 | -1 | 0.9 | -4
COC(=O)c1c(NC(C)=O)sc2c1CCCC2 | 5 | 2 | 5 | -9 | 1.1 | 5
COc1ccccc1-c1ccc(NC2CCCCC2)nn1 | 8 | 4 | 80* | 27 | 1.7 | -3
CCN(Cc1ccccc1)C(=O)Cn1cc2c(n1)CCCC2 | 3 | 2 | -12 | 10 | 1 | 5
CCOC(=O)C1=C(C)N(CCCC(=O)O)C(=O)NC1c1ccccc1OC(=O)c1cccc(I)c1 (stereo not given) | · | · | · | · | 1.1 | ·
Clc1cc(Cl)c2nc(N3CCCCC3)sc2c1 | 8 | 5 | 61* | 24 | 2.1* | 2
COc1ccc(NC(=O)c2oc3ccccc3c2C)c(OC)c1 | 11 | · | 58* | 62* | 1.5 | ·
CCOC(=O)c1sc(Nc2nc3c(OC)cccc3s2)nc1C | -7 | -6 | 64* | 11 | 1.6 | -17
COc1cc2c(cc1NC(=O)CSCC(=O)O)oc1ccccc12 | 6 | · | -4 | -7 | 1.1 | ·
COc1ccc(NC(=O)c2oc3ccccc3c2NC(=O)c2ccc(OC)c(OC)c2)c(OC)c1 | 7 | 6 | 8 | -18 | 0.9 | -1
COc1ccccc1NC(=O)c1cc2ccccc2o1 | · | · | · | · | 2* | ·
CCn1c(SCC(=O)Nc2ccc(Cl)cc2)nnc1C1CC1 | 12 | 3 | 0 | -16 | 1.1 | 22*
SMILES | PKA inh | ROCK2 inh | SF-1 act | RORA act | MT1-MMP txn act | JNK3 blocker
CCOC(=O)c1sc(Nc2ccccc2)nc1C | · | · | · | · | 1.7 | ·
CC(=O)/C=C(\C)Nc1ccc(-c2cnc(-c3ccccc3)o2)cc1 | -7 | 2 | 57* | 88* | 0.7 | 3
OC1CCN(c2c3c(nc4cc(-c5ccc(Cl)cc5)nn24)CCC3)CC1 | · | · | · | · | 1.3 | ·
CCCCCOc1ccc(NS(C)(=O)=O)cc1 | 4 | -2 | 32 | 64* | 1.2 | 4
CCOc1ccc2nc(N3CCC(C(=O)Nc4nnc(CC)s4)CC3)sc2c1 | 9 | 3 | 67* | 46 | 1.3 | -6
CC(=O)CCc1oc2ccc(NC(C)=O)cc2c1-c1ccc(C)o1 | 3 | 5 | -4 | -11 | 1.2 | 3
Cc1nc(-c2ccccc2)cc(N2CCCC2)n1 | 9 | 3 | -29 | -4 | 1.1 | -1
Cc1cc(C(=O)Nc2sc3c(c2C#N)CCCC3)no1 | 4 | 1 | 71* | 41 | 1.2 | 6
Clc1ccc(-n2ncc3c(NCC4CCCO4)ncnc32)cc1 (stereo not given) | 6 | 2 | 122* | 96* | 0.6 | 4
Clc1cc(Cl)c(OCc2nc(-c3ccccn3)no2)cc1Cl | 3 | 5 | 34 | 52* | 1.4 | 0
Cc1cc(NC(=O)CSc2nc3sc(C)c(C)c3c(=O)n2C2CCCC2)no1 | · | · | · | · | 1.1 | ·

Source: PubChem BioAssay
